From ChEMBL document CHEMBL1687761

Legend:
[1] = system: Escherichia coli; assay: Ratio of Kcat to Km for Escherichia coli XL1-Blue IMP-1 W64A mutant beta-lactamase by spectrophotometer
[2] = system: Escherichia coli; assay: Ratio of Kcat to Km for Escherichia coli XL1-Blue VIM-2 A64W mutant beta-lactamase by spectrophotometer
Method in brief: (§1)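 Mutant enzyme expressed in E. coli BL21(DE3) in autoinducing ZYP-5052 medium. Purified by anion exchange at pH 7.2, then high-resolution anion exchange at pH 9.2, plus gel filtration in 50 mM HEPES-50 μM ZnSO4 pH 7.5 where needed. Identity confirmed by tryptic peptide mass fingerprint. Steady-state kinetics on β-lactam substrates were run under the conditions used for wild-type VIM-2.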

[3] = system: Escherichia coli; assay: Ratio of Kcat to Km for Escherichia coli XL1-Blue wild-type IMP-1 beta-lactamase by spectrophotometer
[4] = system: Escherichia coli; assay: Activity of Escherichia coli XL1-Blue IMP-1 W64A mutant beta-lactamase by spectrophotometer
[5] = system: Escherichia coli; assay: Activity of Escherichia coli XL1-Blue wild-type IMP-1 beta-lactamase by spectrophotometer
[6] = system: Escherichia coli; assay: Activity of Escherichia coli XL1-Blue VIM-2 A64W mutant beta-lactamase by spectrophotometer; method in brief: as §1
[7] = system: CO/N=C(\C(=O)N[C@@H]1C(=O)N2C(C(=O)[O-])=C(C[N+]3(C)CCCC3)CS[C@H]12)c1csc(N)n1; assay: (§2) Ratio of Kcat to Km for Escherichia coli BL21(DE3) VIM-2 W87F mutant beta-lactamase by spectrophotometer
[8] = system: C[C@@H](O)[C@H]1C(=O)N2C(C(=O)O)=C(SCCNC=N)C[C@H]12; assay: as §2
[9] = system: CO/N=C(\C(=O)N[C@@H]1C(=O)N2C(C(=O)[O-])=C(C[N+]3(C)CCCC3)CS[C@H]12)c1csc(N)n1; assay: (§3) Activity of Escherichia coli BL21(DE3) VIM-2 W87F mutant beta-lactamase by spectrophotometer
[10] = system: C[C@@H](O)[C@H]1C(=O)N2C(C(=O)O)=C(SCCNC=N)C[C@H]12; assay: as §3
[11] = system: Metallo-beta-lactamase (Escherichia coli), Q5U7L7 [W87F]; assay: Activity of beta-lactamase VIM-2 W87F mutant expressed in Escherichia coli XL1-Blue isolated from 3.8 hrs grown culture
Method in brief: (§4)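 E. coli XL-1 carrying pLBII-VIM-2 (wild-type or W87F) was grown and sampled at the stated times, with cell density read as A600. Imipenem hydrolysis in crude cell extracts was read spectrophotometrically in 10 mM HEPES pH 7.5 with 50 μM ZnSO4 and 150 μM imipenem. Activity was normalized to cell density. Values are means of three independent measurements.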

[12] = system: Metallo-beta-lactamase (Escherichia coli), Q5U7L7 [W87F]; assay: Activity of beta-lactamase VIM-2 W87F mutant expressed in Escherichia coli XL1-Blue isolated from 3.3 hrs grown culture; method in brief: as §4
[13] = system: Metallo-beta-lactamase (Escherichia coli), Q5U7L7 [W87F]; assay: (§5) Activity of beta-lactamase VIM-2 W87F mutant expressed in Escherichia coli XL1-Blue isolated from […] grown culture
[14] = system: Metallo-beta-lactamase (Escherichia coli), Q5U7L7 [W87F]; assay: as §5; remark: listed apart in the source
[15] = system: Metallo-beta-lactamase (Escherichia coli), Q5U7L7 [W87F]; assay: as §5; remark: listed apart in the source
[16] = system: Metallo-beta-lactamase (Escherichia coli), Q5U7L7 [W87F]; assay: Activity of beta-lactamase VIM-2 W87F mutant expressed in Escherichia coli XL1-Blue isolated from 1.2 hrs grown culture
Method in brief: (§6)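 Imipenem-hydrolyzing activity in crude cell extracts of E. coli XL-1 carrying pLBII-VIM-2 or pLBII-VIM-2-W87F. Read spectrophotometrically with 150 μM imipenem in 10 mM HEPES (pH 7.5) plus 50 μM ZnSO4. Activity normalized to culture density (A600). Means of three independent measurements.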

[17] = system: Metallo-beta-lactamase (Escherichia coli), Q5U7L7 [W87F]; assay: Activity of beta-lactamase VIM-2 W87F mutant expressed in Escherichia coli XL1-Blue isolated from 0.5 hrs grown culture; method in brief: as §4
[18] = target: Metallo-beta-lactamase (Escherichia coli) (UniProt Q5U7L7); assay: Activity of beta-lactamase VIM-2 in Escherichia coli XL1-Blue isolated from 6 hrs grown culture; method in brief: as §4
[19] = target: Metallo-beta-lactamase (Escherichia coli) (UniProt Q5U7L7); assay: Activity of beta-lactamase VIM-2 in Escherichia coli XL1-Blue isolated from 5 hrs grown culture; method in brief: as §4
[20] = target: Metallo-beta-lactamase (Escherichia coli) (UniProt Q5U7L7); assay: Activity of beta-lactamase VIM-2 in Escherichia coli XL1-Blue isolated from 4.3 hrs grown culture; method in brief: as §6
[21] = target: Metallo-beta-lactamase (Escherichia coli) (UniProt Q5U7L7); assay: Activity of beta-lactamase VIM-2 in Escherichia coli XL1-Blue isolated from 3.8 hrs grown culture; method in brief: as §4
[22] = target: Metallo-beta-lactamase (Escherichia coli) (UniProt Q5U7L7); assay: Activity of beta-lactamase VIM-2 in Escherichia coli XL1-Blue isolated from 3.3 hrs grown culture; method in brief: as §4
[23] = target: Metallo-beta-lactamase (Escherichia coli) (UniProt Q5U7L7); assay: (§7) Activity of beta-lactamase VIM-2 in Escherichia coli XL1-Blue isolated from […] grown culture
[24] = target: Metallo-beta-lactamase (Escherichia coli) (UniProt Q5U7L7); assay: as §7; remark: listed apart in the source
[25] = target: Metallo-beta-lactamase (Escherichia coli) (UniProt Q5U7L7); assay: as §7; remark: listed apart in the source
[26] = target: Metallo-beta-lactamase (Escherichia coli) (UniProt Q5U7L7); assay: Activity of beta-lactamase VIM-2 in Escherichia coli XL1-Blue isolated from 1.2 hrs grown culture; method in brief: as §6
[27] = target: Metallo-beta-lactamase (Escherichia coli) (UniProt Q5U7L7); assay: Activity of beta-lactamase VIM-2 in Escherichia coli XL1-Blue isolated from 0.5 hrs grown culture; method in brief: as §4
[28] = system: Metallo-beta-lactamase (Escherichia coli), Q5U7L7 [W87F]; assay: Activity of beta-lactamase VIM-2 W87F mutant expressed in Escherichia coli XL1-Blue isolated from 4.3 hrs grown culture; method in brief: as §6
[29] = system: Metallo-beta-lactamase (Escherichia coli), Q5U7L7 [W87F]; assay: Activity of beta-lactamase VIM-2 W87F mutant expressed in Escherichia coli XL1-Blue isolated from 5.0 hrs grown culture; method in brief: as §4
[30] = system: Metallo-beta-lactamase (Escherichia coli), Q5U7L7 [W87F]; assay: Activity of beta-lactamase VIM-2 W87F mutant expressed in Escherichia coli XL1-Blue isolated from 6.0 hrs grown culture; method in brief: as §4

| Compound | kcat/Km [1] [M⁻¹ s⁻¹] | kcat/Km [2] [M⁻¹ s⁻¹] | kcat/Km [3] [M⁻¹ s⁻¹] | Km [4] [µM] | kcat [4] [s⁻¹] | Km [5] [µM] | kcat [5] [s⁻¹] | Km [6] [µM] | kcat [6] [s⁻¹] | other results |
| --- | --- | --- | --- | --- | --- | --- | --- | --- | --- | --- |
| CC(=O)OCC1=C(C(=O)O)N2C(=O)[C@@H](NC(=O)Cc3cccs3)[C@H]2SC1 | 310000 | 2.2e+07 | 6.4e+06 | > 500 | > 250 | 5 | 32 | 6 | 135 | – |
| C[C@@H](O)[C@H]1C(=O)N2C(C(=O)O)=C(S[C@@H]3CN[C@H](C(=O)N(C)C)C3)[C@H](C)[C@H]12 | – | 3e+06 | 500000 | – | – | 10 | 5 | 2 | 6 | – |
| CO/N=C(\C(=O)N[C@@H]1C(=O)N2C(C(=O)O)=C(COC(C)=O)CS[C@H]12)c1csc(N)n1 | 1.5e+06 | 3.7e+06 | 4.8e+06 | 61 | 98 | 2.8 | 13.4 | 7 | 26 | – |
| Metallo-beta-lactamase (Escherichia coli) (from UniProt Q5U7L7) W87F | – | – | – | – | – | – | – | – | – | kcat/Km [7]: 48000 M⁻¹ s⁻¹; kcat/Km [8]: 3.7e+06 M⁻¹ s⁻¹; Km [9]: > 450 µM; kcat [9]: > 20 s⁻¹; Km [10]: 6 µM; kcat [10]: 22 s⁻¹ |
| CO[C@@]1(NC(=O)Cc2cccs2)C(=O)N2C(C(=O)O)=C(COC(N)=O)CS[C@@H]21 | 900000 | – | 3e+06 | 45 | 40 | 3 | 9 | – | – | – |
| C[C@@H](O)[C@H]1C(=O)N2C(C(=O)O)=C(SCCNC=N)C[C@H]12 | 550000 | 2.9e+06 | 2.7e+06 | 120 | 67 | 25 | 68 | 21 | 60 | Activity [11]: 4.7 nmol/mL/min; Activity [12]: < 2.7 nmol/mL/min; Activity [13]: < 2.7 nmol/mL/min; Activity [14]: < 2.7 nmol/mL/min; Activity [15]: < 2.7 nmol/mL/min; Activity [16]: < 2.7 nmol/mL/min; Activity [17]: < 2.7 nmol/mL/min; Activity [18]: 380 nmol/mL/min; Activity [19]: 330 nmol/mL/min; Activity [20]: 270 nmol/mL/min; Activity [21]: 240 nmol/mL/min; Activity [22]: 170 nmol/mL/min; Activity [23]: 110 nmol/mL/min; Activity [24]: 39 nmol/mL/min; Activity [25]: 30 nmol/mL/min; Activity [26]: < 2.7 nmol/mL/min; Activity [27]: < 2.7 nmol/mL/min; Activity [28]: 4.7 nmol/mL/min; Activity [29]: 7.9 nmol/mL/min; Activity [30]: 9.5 nmol/mL/min |
